Results as given in ChEMBL document CHEMBL1125797, “Synthesis, characterization and myocardial uptake of cationic bis(arene)technetium(I) complexes” (J Med Chem, 1991).

How the values were obtained:
Rattus norvegicus [1] = assay: Biodistribution of compound in rat gonads at 5 min after intravenous administration; assay type: ADME, organism-based, Gonad; settings: in vivo
Summary of the method: (§1)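 Time course in Sprague-Dawley rats after lateral tail-vein injection of the 99mTc complex in normal saline (~12.5 μCi/mL) at ~25 μCi/kg. Tissues were sampled at the stated times, washed with saline, blotted, weighed and γ-counted to give percent injected dose per g. Values are averages of male and female rats.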

Rattus norvegicus [2] = assay: Biodistribution of compound in rat eye at 1440 min after intravenous administration; assay type: ADME, organism-based; settings: in vivo, 24 h; summary of the method: as §1
Rattus norvegicus [3] = assay: Biodistribution of compound in rat liver at 1440 min after intravenous administration; assay type: ADME, organism-based; settings: in vivo, 24 h; summary of the method: as §1
Rattus norvegicus [4] = assay: Biodistribution of compound in rat lungs at 180 min after intravenous administration; assay type: ADME, organism-based, Lung; settings: in vivo, 3 h
Summary of the method: (§2)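 Rats received the 99mTc complex in normal saline (~12.5 μCi/mL) by lateral tail vein injection at ~25 μCi/kg and were killed by cervical dislocation at the stated time. Tissues were washed with saline, blotted, weighed and γ-counted to give percent injected dose/g. Time-course values are averages of male and female rats.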

Rattus norvegicus [5] = assay: Biodistribution of compound in rat heart at 1440 min after intravenous administration; assay type: ADME, organism-based; settings: in vivo, 24 h; summary of the method: as §1
Rattus norvegicus [6] = assay: Biodistribution of compound in rat bone marrow at 180 min after intravenous administration; assay type: ADME, organism-based; settings: in vivo, 3 h; summary of the method: as §1
Rattus norvegicus [7] = assay: Biodistribution of compound in rat eye at 90 min after intravenous administration; assay type: ADME, organism-based; settings: in vivo, 1.5 h; summary of the method: as §1
Rattus norvegicus [8] = assay: Biodistribution of compound in rat bone marrow at 45 min after intravenous administration; assay type: ADME, organism-based; settings: in vivo, 0.75 h; summary of the method: as §1
Rattus norvegicus [9] = assay: Biodistribution of compound in rat muscle at 1440 min after intravenous administration; assay type: ADME, organism-based, Muscle tissue; settings: in vivo, 24 h; summary of the method: as §2
Rattus norvegicus [10] = assay: Biodistribution of compound in rat blood at 360 min after intravenous administration; assay type: ADME, organism-based; settings: in vivo, 6 h; summary of the method: as §1
Rattus norvegicus [11] = assay: Biodistribution of compound in rat muscle at 180 min after intravenous administration; assay type: ADME, organism-based, Muscle tissue; settings: in vivo, 3 h; summary of the method: as §2
Rattus norvegicus [12] = assay: Biodistribution of compound in rat blood at 5 min after intravenous administration; assay type: ADME, organism-based; settings: in vivo; summary of the method: as §1
Rattus norvegicus [13] = assay: Biodistribution of compound in rat feces at 1440 min after intravenous administration; assay type: ADME, organism-based; settings: in vivo, 24 h
Rattus norvegicus [14] = assay: Biodistribution of compound in rat eye at 360 min after intravenous administration; assay type: ADME, organism-based; settings: in vivo, 6 h; summary of the method: as §1
Rattus norvegicus [15] = assay: Biodistribution of compound in rat kidney at 1440 min after intravenous administration; assay type: ADME, organism-based; settings: in vivo, 24 h; summary of the method: as §1
Rattus norvegicus [16] = assay: Biodistribution of compound in rat heart after 5 min of administration; assay type: ADME, organism-based; settings: in vivo
Summary of the method: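 Female Sprague-Dawley rats (150–200 g) received the 99mTc complex in normal saline (~12.5 μCi/mL) via a lateral tail vein at ~25 μCi/kg. They were killed by cervical dislocation 5 min after injection. Tissues were washed with saline, blotted, weighed and γ-counted, and the read-out was percent injected dose per g tissue.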

Rattus norvegicus [17] = assay: Biodistribution of compound in rat gonads at 1440 min after intravenous administration; assay type: ADME, organism-based, Gonad; settings: in vivo, 24 h; summary of the method: as §1
Rattus norvegicus [18] = assay: Biodistribution of compound in rat gonads at 360 min after intravenous administration; assay type: ADME, organism-based, Gonad; settings: in vivo, 6 h; summary of the method: as §1
Rattus norvegicus [19] = assay: Biodistribution of compound in rat bone marrow at 1440 min after intravenous administration; assay type: ADME, organism-based; settings: in vivo, 24 h; summary of the method: as §1
Rattus norvegicus [20] = assay: Biodistribution of compound in rat kidney at 90 min after intravenous administration; assay type: ADME, organism-based; settings: in vivo, 1.5 h; summary of the method: as §1
Rattus norvegicus [21] = assay: Biodistribution of compound in rat kidney at 45 min after intravenous administration; assay type: ADME, organism-based; settings: in vivo, 0.75 h; summary of the method: as §1
Rattus norvegicus [22] = assay: Biodistribution of compound in rat liver at 360 min after intravenous administration; assay type: ADME, organism-based; settings: in vivo, 6 h; summary of the method: as §2
Rattus norvegicus [23] = assay: Biodistribution of compound in rat lungs at 5 min after intravenous administration; assay type: ADME, organism-based, Lung; settings: in vivo; summary of the method: as §2
Rattus norvegicus [24] = species: Rattus norvegicus; assay: The compound was tested for the plasma binding in rat; assay type: ADME, organism-based
Rattus norvegicus [25] = assay: Biodistribution of compound in rat heart at 45 min after intravenous administration; assay type: ADME, organism-based; settings: in vivo, 0.75 h; summary of the method: as §1
Rattus norvegicus [26] = assay: Biodistribution of compound in rat muscle at 5 min after intravenous administration; assay type: ADME, organism-based, Muscle tissue; settings: in vivo; summary of the method: as §2
Rattus norvegicus [27] = assay: Biodistribution of compound in rat bone at 90 min after intravenous administration; assay type: ADME, organism-based, Bone element; settings: in vivo, 1.5 h; summary of the method: as §1
Rattus norvegicus [28] = assay: Biodistribution of compound in rat blood at 180 min after intravenous administration; assay type: ADME, organism-based; settings: in vivo, 3 h; summary of the method: as §1
[29] = The compound was tested for the plasma binding in human; assay type: ADME, cell-free
Summary of the method: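 Fresh heparinized human plasma (1.0 mL, obtained daily) was spiked with 0.02 mL test solution and incubated about 15 min. Duplicate samples went through saline-equilibrated Sephadex G-25 desalting columns by centrifugation. Eluate and gel were γ-counted for 1 min or to 1% σ error. % bound = net cpm eluate / net cpm (eluate + gel) × 100.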

Rattus norvegicus [30] = assay: Biodistribution of compound in rat heart at 90 min after intravenous administration; assay type: ADME, organism-based; settings: in vivo, 1.5 h; summary of the method: as §1
Rattus norvegicus [31] = assay: Biodistribution of compound in rat liver at 45 min after intravenous administration; assay type: ADME, organism-based; settings: in vivo, 0.75 h; summary of the method: as §2
Rattus norvegicus [32] = assay: Biodistribution of compound in rat liver at 5 min after intravenous administration; assay type: ADME, organism-based; settings: in vivo; summary of the method: as §2
Rattus norvegicus [33] = assay: Biodistribution of compound in rat bone at 180 min after intravenous administration; assay type: ADME, organism-based, Bone element; settings: in vivo, 3 h; summary of the method: as §1
Rattus norvegicus [34] = assay: Biodistribution of compound in rat lungs at 360 min after intravenous administration; assay type: ADME, organism-based, Lung; settings: in vivo, 6 h; summary of the method: as §2
Rattus norvegicus [35] = assay: Biodistribution of compound in rat bone marrow at 5 min after intravenous administration; assay type: ADME, organism-based; settings: in vivo; summary of the method: as §1
Rattus norvegicus [36] = assay: Biodistribution of compound in rat bone at 45 min after intravenous administration; assay type: ADME, organism-based, Bone element; settings: in vivo, 0.75 h; summary of the method: as §1

Which results are given for Bis(1,3,5-trimethylbenzene)technetium?
Dose/g (Rattus norvegicus [1]): 0.1 % dose; Dose/g (Rattus norvegicus [2]): 0.01 % dose/organ; Dose/g (Rattus norvegicus [3]): 0.3 % dose/organ; Dose/g (Rattus norvegicus [4]): 0.48 % dose/organ; Dose/g (Rattus norvegicus [5]): 0.77 % dose; Dose/g (Rattus norvegicus [6]): 0.13 % dose/organ; Dose/g (Rattus norvegicus [7]): 0.044 % dose; Dose/g (Rattus norvegicus [8]): 0.36 % dose/organ; Dose/g (Rattus norvegicus [9]): 25 % dose/organ; Dose/ml (Rattus norvegicus [10]): 0.52 % dose; Dose/g (Rattus norvegicus [11]): 30 % dose/organ; Dose/ml (Rattus norvegicus [12]): 2.67 % dose; Dose/g (Rattus norvegicus [13]): 36.2 % dose; Dose/g (Rattus norvegicus [14]): 0.019 % dose; Dose/g (Rattus norvegicus [15]): 0.4 % dose; Dose/g (Rattus norvegicus [16]): 1.9%; Dose/g (Rattus norvegicus [17]): 0.018 % dose; Dose/g (Rattus norvegicus [18]): 0.05 % dose; Dose/g (Rattus norvegicus [19]): 0.02 % dose/organ; Dose/g (Rattus norvegicus [20]): 2 % dose/organ; Dose/g (Rattus norvegicus [21]): 5.8 % dose; Dose/g (Rattus norvegicus [22]): 0.8 % dose/organ; Dose/g (Rattus norvegicus [23]): 1.15 % dose/organ; Plasma binding (Rattus norvegicus [24]): 11%; Dose/g (Rattus norvegicus [25]): 1.2 % dose; Dose/g (Rattus norvegicus [26]): 30 % dose/organ; Dose/g (Rattus norvegicus [27]): 1.4 % dose/organ; Dose/ml (Rattus norvegicus [28]): 0.67 % dose; Plasma binding [29]: 21%; Dose/g (Rattus norvegicus [30]): 1.17 % dose; Dose/g (Rattus norvegicus [31]): 3.1 % dose; Dose/g (Rattus norvegicus [32]): 10.4 % dose/organ; Dose/g (Rattus norvegicus [33]): 1.5 % dose/organ; Dose/g (Rattus norvegicus [34]): 0.34 % dose/organ; Dose/g (Rattus norvegicus [35]): 0.37 % dose/organ; Dose/g (Rattus norvegicus [36]): 1.8 % dose/organ
